Data on eleven compounds can be found in ChEMBL document CHEMBL1139887, “Glycosides from the stem bark of Fraxinus sieboldiana” (J Nat Prod, 2007).

For assay [1], the system named is Peritoneal macrophage cell. Put plainly: Inhibition of LPS-induced TNFalpha secretion in C57BL/6J mouse peritoneal macrophages at 10 uM after 24 hrs. The assay is classed as functional. Put shortly: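 Macrophages from male C57BL6J mice, harvested 4 days after i.p. thioglycollate. Cells adhered 2 h, then 24 h at 37 °C with compound (10^-5 M final), LPS 1 µg/mL and 5% FCS. Supernatant put on L929 cells with actinomycin D 0.5 µg/mL for 20 h, then MTT 4 h, A570. Triplicate wells. Inhibition = (L−S)/(L−B)×100. Indomethacin reference.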

Another assay relates to Liver microsomes. Put plainly: Antioxidant activity in rat liver microsomes assessed as inhibition of ferrous-cystine-induced lipid peroxidation after 15 mins. The assay is classed as functional, Microsome. The gist of the method: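 Microsomes from rat liver suspended in 100 mM Tris-HCl pH 7.4. Then 50 µM FeSO4 added and a further 15 min at 37 °C. Stopped with 20% TCA and spun. Supernatant heated with 0.67% TBA 10 min, read at 532 nm. Tested over several concentrations.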
(In general: Microsomes from liver hold many membrane-bound enzymes, among them those of drug oxidation.)

For another assay, the system named is A2780. The assay can be described thus: Cytotoxicity against human A2780 cells. The assay is classed as cell-based.
The subject of a further assay is HCT-8. Put plainly: Cytotoxicity against human HCT8 cells. The assay is classed as cell-based.
Assay [2] is described as follows: Cytotoxicity against human Bel7402 cells. The assay is classed as cell-based. The conditions noted are these: Bel-7402.
Assay [3] in a line: Cytotoxicity against human BGC823 cells. In kind it is cell-based. To be noted: BGC-823.
The next assay concerns A549. The assay can be described thus: Cytotoxicity against human A549 cells. The assay is classed as cell-based.
For assay [4], the system named is Peritoneal macrophage cell. Put plainly: Inhibition of LPS-induced TNFalpha secretion in C57BL/6J mouse peritoneal macrophages after 24 hrs. In kind it is functional, cell-based.

Molecules are shown by their SMILES.

The term inhibition denotes the change of the read-out against control, counted positive when it falls. A lower inhibition goes with little suppression. By IC50 is commonly meant the concentration that inhibits the measured activity by half. `COc1cc(O[C@@H]2O[C@H](CO)[C@@H](O)[C@H](O)[C@H]2O)ccc1O[C@@H]1O[C@H](CO)[C@@H](O)[C@H](O)[C@H]1O` yielded an inhibition at 10 µM in assay [1] of 16.3%. Besides, the IC50 with Liver microsomes was above 10 µM; in the assay on A2780 it was above 5 µM; with HCT-8 it was above 5 µM; in assay [2], above 5 µM; in assay [3] it was above 5 µM; in the assay on A549, above 5 µM.

Take `COc1cc([C@@H](O)[C@H](O)CO)cc(OC)c1O[C@@H]1O[C@H](CO)[C@@H](O)[C@H](O)[C@H]1O`: 10 µM produced 27.5% inhibition in assay [1]. Further, the 50% inhibitory concentration (IC50) is above 10 µM in the assay on Liver microsomes; above 5 µM in the assay with A2780; above 5 µM in the assay on HCT-8; above 5 µM in assay [2]; above 5 µM in assay [3]; above 5 µM in the assay on A549.

The compound `COc1cc(CCO[C@@H]2O[C@H](CO[C@@H]3OC[C@](O)(CO)[C@H]3O)[C@@H](O)[C@H](O)[C@H]2O)ccc1O` returned an inhibition at 10 µM in assay [1] of 44.3%. Further, the concentration for half-maximal inhibition (IC50) was above 10 µM in the assay on Liver microsomes; above 5 µM in the assay with A2780; above 5 µM in the assay with HCT-8; above 5 µM in assay [2]; above 5 µM in assay [3]; above 5 µM in the assay on A549. In assay [4], the half-maximal inhibitory concentration (IC50) came to 1.6 µM.

Compound `COc1cc([C@H](O)[C@@H](O)CO)cc(OC)c1O[C@@H]1O[C@H](CO)[C@@H](O)[C@H](O)[C@H]1O` showed an inhibition at 10 µM in assay [1] of 28.2%. Besides, the IC50 in the assay with Liver microsomes is above 10 µM; in the assay on A2780, above 5 µM; in the assay with HCT-8, above 5 µM; in assay [2] it was above 5 µM; in assay [3], above 5 µM; in the assay with A549 it was above 5 µM.

In assay [1], `COc1cc(O[C@@H]2O[C@H](CO)[C@@H](O)[C@H](O)[C@H]2O)cc(OC)c1O[C@@H]1O[C@H](CO)[C@@H](O)[C@H](O)[C@H]1O` gave an inhibition at 10 µM of 25.2%. In addition, the IC50 in the assay with Liver microsomes was above 10 µM; with A2780 it was above 5 µM; in the assay on HCT-8, above 5 µM; in assay [2], above 5 µM; in assay [3], above 5 µM; in the assay with A549, above 5 µM.

As to `COc1cc([C@@H](O)[C@@H](O)CO)cc(OC)c1O[C@@H]1O[C@H](CO)[C@@H](O)[C@H](O)[C@H]1O`, the inhibition at 10 µM in assay [1] came out at 26.6%. Moreover, the IC50 in the assay with Liver microsomes was above 10 µM; with A2780, above 5 µM; with HCT-8 it was above 5 µM; in assay [2], above 5 µM; in assay [3], above 5 µM; in the assay with A549, above 5 µM.

`OC[C@@]1(O)CO[C@@H](OC[C@H]2O[C@@H](OCCc3ccc(O)c(O)c3)[C@H](O)[C@@H](O)[C@@H]2O)[C@@H]1O`: in assay [1], 10 µM produced 28.8% inhibition. The half-inhibitory concentration (IC50) with Liver microsomes is 0.9 µM; with A2780, above 5 µM; in the assay on HCT-8, above 5 µM; in assay [2] it was above 5 µM; in assay [3], above 5 µM; in the assay on A549 it was above 5 µM.

`COc1cc(C(=O)OC[C@H]2O[C@@H](Oc3cc4ccc(=O)oc4cc3O)[C@H](O)[C@@H](O)[C@@H]2O)ccc1O[C@@H]1O[C@H](CO)[C@@H](O)[C@H](O)[C@H]1O`: in assay [1], the inhibition at 10 µM came out at 30.8%. Besides, the IC50 was above 10 µM with Liver microsomes; above 5 µM with A2780; above 5 µM in the assay with HCT-8; above 5 µM in assay [2]; above 5 µM in assay [3]; above 5 µM in the assay on A549.

With `CC1=C[C@@H](C2=C(C)CC[C@H](O[C@@H]3O[C@H](CO)[C@@H](O)[C@H](O)[C@H]3O)C2(C)C)[C@@H](/C=C(/C)C(=O)O)OC1` [FRAXINUACIDOSIDE], the IC50 in the assay with Liver microsomes is above 10 µM; with A2780, above 5 µM; in the assay on HCT-8 it was above 5 µM; in assay [2] it was above 5 µM; in assay [3] it was above 5 µM; in the assay on A549 it was above 5 µM.

In turn, `COc1ccc2c(c1)c(CC(=O)O)c(C)n2C(=O)c1ccc(Cl)cc1` [INDOMETHACIN] had an inhibition at 10 µM in assay [1] of 33.2%.

`O=C(/C=C/c1ccc(O)c(O)c1)OC[C@H]1O[C@H]2OC[C@H](c3ccc(O)c(O)c3)O[C@@H]2[C@@H](O)[C@@H]1O` [PLANTASIOSIDE]: the IC50 in the assay on HCT-8 was determined as 3.4 µM.
